ChEMBL document CHEMBL5046221, “Identification of Pyrimidine-Based Lead Compounds for Understudied Kinases Implicated in Driving Neurodegeneration” (J Med Chem, 2022)
pIC50: −log10 of the molar value.

Experiments:
[1] = molecular target: T1, Inhibitor of nuclear factor kappa-B kinase subunit epsilon (Homo sapiens, UniProt Q14164); assay: Inhibition of full length recombinant human IKKepsilon using casein as substrate incubated for 40 mins in presence of [gamma-33P-ATP] by radiometric scintillation assay
T1 sequence (Q14164 whole entry): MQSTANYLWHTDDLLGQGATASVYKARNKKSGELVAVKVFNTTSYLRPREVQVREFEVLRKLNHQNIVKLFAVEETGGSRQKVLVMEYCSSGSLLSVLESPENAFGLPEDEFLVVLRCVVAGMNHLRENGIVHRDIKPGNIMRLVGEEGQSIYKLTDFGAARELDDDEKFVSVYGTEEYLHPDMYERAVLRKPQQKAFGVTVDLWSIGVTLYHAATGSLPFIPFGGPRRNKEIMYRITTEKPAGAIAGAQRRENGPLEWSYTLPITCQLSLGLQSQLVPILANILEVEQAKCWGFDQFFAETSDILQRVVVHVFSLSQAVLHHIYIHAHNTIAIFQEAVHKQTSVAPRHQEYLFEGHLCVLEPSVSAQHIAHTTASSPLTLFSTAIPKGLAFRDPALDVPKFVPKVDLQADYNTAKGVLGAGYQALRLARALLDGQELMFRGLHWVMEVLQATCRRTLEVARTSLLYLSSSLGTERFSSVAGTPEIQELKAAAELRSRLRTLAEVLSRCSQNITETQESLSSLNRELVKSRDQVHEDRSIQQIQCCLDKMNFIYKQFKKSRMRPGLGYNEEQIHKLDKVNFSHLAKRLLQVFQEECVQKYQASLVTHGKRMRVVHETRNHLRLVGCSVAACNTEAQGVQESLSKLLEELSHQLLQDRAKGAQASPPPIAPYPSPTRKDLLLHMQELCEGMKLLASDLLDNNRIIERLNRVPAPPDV
How it was run: (§1)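 Eurofins radiometric kinase assay run at ATP equal to Km for each kinase. 9-point dose–response in duplicate gives the IC50.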

[2] = molecular target: T2, BMP-2-inducible protein kinase (Homo sapiens, UniProt Q9NSY1); assay: Residual activity of human BMP2K at 1 uM using peptide as substrate incubated for 120 mins in presence of [gamma-33P-ATP] by radiometric scintillation assay relative to control
T2 sequence (Q9NSY1 whole entry, looked up, the tested form may be a part): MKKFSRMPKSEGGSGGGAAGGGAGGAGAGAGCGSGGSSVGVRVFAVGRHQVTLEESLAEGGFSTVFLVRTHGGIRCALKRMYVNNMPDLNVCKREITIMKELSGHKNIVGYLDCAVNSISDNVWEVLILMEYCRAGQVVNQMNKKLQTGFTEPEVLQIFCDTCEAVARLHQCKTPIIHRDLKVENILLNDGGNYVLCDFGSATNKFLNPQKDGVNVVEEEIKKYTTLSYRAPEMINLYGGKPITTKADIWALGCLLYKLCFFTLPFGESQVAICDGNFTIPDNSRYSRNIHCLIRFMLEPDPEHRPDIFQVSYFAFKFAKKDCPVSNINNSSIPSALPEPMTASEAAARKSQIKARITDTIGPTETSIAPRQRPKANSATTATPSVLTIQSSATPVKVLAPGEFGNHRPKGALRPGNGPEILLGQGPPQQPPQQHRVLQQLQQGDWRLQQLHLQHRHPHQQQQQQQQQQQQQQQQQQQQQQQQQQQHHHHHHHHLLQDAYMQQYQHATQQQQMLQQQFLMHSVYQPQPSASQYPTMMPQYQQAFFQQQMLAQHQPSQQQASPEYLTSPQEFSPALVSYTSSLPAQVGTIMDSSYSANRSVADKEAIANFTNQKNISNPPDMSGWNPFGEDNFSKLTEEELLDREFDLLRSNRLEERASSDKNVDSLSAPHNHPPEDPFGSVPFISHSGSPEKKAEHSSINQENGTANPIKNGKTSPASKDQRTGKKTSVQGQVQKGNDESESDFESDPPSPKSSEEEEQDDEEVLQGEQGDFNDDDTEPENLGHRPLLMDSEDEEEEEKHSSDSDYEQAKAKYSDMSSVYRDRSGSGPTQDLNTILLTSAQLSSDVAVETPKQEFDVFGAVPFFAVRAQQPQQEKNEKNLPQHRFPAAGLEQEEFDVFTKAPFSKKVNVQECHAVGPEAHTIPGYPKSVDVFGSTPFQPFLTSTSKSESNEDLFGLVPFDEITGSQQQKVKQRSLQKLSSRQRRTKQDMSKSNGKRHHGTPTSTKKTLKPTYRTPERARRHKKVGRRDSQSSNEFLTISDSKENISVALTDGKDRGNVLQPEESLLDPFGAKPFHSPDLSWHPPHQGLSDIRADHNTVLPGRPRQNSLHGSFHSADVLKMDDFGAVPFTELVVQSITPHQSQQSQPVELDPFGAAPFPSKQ

[3] = molecular target: Serine/threonine-protein kinase SIK2 (Homo sapiens, UniProt Q9H0K1); assay: Inhibition of recombinant human SIK2 (1 to 276 residues) using KKKVSRSGLYRSPSMPENLNRPR as substrate measured after 40 mins in presence of [gamma33P]ATP by radiometric scintillation counting method; how it was run: as §1
Chain of Serine/threonine-protein kinase SIK2 (Q9H0K1 whole entry, the tested form may be a part): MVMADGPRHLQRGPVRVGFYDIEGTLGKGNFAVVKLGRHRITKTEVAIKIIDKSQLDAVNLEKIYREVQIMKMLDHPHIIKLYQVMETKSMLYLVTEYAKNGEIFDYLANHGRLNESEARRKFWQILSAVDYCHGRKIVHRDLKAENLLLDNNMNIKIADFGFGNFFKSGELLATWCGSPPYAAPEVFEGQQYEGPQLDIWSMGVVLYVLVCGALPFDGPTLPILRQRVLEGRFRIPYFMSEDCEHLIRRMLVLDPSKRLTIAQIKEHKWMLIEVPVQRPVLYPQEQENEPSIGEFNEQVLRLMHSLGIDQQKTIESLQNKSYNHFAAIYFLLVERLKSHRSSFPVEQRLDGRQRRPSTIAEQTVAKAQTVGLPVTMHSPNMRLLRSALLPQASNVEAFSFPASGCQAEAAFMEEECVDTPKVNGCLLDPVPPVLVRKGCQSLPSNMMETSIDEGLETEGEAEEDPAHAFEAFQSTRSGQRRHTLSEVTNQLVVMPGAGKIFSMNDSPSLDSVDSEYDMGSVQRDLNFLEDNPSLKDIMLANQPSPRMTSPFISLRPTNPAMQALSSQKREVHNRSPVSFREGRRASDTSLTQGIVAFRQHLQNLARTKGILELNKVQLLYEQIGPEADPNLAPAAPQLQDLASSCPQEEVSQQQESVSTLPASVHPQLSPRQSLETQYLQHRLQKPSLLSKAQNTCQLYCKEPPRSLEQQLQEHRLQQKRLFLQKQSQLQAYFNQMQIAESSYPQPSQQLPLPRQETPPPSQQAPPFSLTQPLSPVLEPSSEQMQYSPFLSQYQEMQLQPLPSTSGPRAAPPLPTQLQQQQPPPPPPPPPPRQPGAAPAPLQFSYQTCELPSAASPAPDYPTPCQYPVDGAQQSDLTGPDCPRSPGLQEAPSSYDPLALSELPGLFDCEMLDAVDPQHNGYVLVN

[4] = molecular target: T3, Serine/threonine-protein kinase 17A (Homo sapiens) (UniProt Q9UEE5); assay: Inhibition of full length recombinant human DRAK1 using KKLNRTLSFAEPG as substrate at 1 uM incubated for 40 mins in presence of [gamma-33P-ATP] by radiometric scintillation assay relative to control
T3 sequence (whole entry): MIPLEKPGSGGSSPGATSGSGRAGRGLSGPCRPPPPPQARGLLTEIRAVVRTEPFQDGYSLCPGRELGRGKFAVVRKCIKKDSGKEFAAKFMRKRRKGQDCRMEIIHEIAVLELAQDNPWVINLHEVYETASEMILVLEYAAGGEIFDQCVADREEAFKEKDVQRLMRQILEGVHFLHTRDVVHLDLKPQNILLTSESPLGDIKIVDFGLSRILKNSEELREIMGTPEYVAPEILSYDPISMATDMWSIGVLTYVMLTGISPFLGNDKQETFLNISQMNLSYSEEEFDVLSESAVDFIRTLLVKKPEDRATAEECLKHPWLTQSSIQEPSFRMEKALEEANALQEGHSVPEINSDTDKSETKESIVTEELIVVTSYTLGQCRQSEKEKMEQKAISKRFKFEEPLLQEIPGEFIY
How it was run: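 Eurofins radiometric kinase assay with ATP at Km for each kinase. Compound was tested at a single 1 μM concentration in duplicate, and the result is reported as percent of control.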

[5] = molecular target: T2, BMP-2-inducible protein kinase; assay: Inhibition of 1recombinant human BMP2K using myelin basic protein as substrate incubated for 120 mins in presence of [gamma-33P-ATP] by radiometric scintillation assay

For `NS(=O)(=O)c1ccc(CNc2nc(Nc3cccc(CN4CCOCC4)c3)ncc2C2CC2)cc1`, the pIC50 [1] was 5.88.
`c1cc(CN2CCOCC2)cc(Nc2nccc(NCCc3cnc[nH]3)n2)c1` gave a % control [2] of 58%, a pIC50 [3] of 6.73 and a % control [4] of 78%.
Work on `NS(=O)(=O)c1ccc(CNc2nc(Nc3cccc(NC(=O)N4CCCC4)c3)ncc2Br)cc1` yielded a pIC50 [5] of 6.31.
